# T1: L94ABH3, 26-mer Bim BH3 peptide with L94A (mouse, L94A (stands in the printed letters))
# T1 peptide: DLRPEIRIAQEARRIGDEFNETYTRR
# T2: Bcl-w ΔC10 (Homo sapiens, UniProt Q92843, A128E/C29S)
# T2 sequence (Q92843 1-183 C29S/A128E limits assumed): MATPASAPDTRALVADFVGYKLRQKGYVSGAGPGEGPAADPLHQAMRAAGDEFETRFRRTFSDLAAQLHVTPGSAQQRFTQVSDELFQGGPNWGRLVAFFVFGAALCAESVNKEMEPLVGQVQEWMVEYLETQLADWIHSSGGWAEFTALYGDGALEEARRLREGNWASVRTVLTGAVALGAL
# B1: Wild-type Bcl-w: prosurvival Bcl-2 family protein, expressed FLAG-tagged (protein)
# chain: MATPASAPDTRALVADFVGYKLRQKGYVCGAGPGEGPAADPLHQAMRAAGDEFETRFRRTFSDLAAQLHVTPGSAQQRFTQVSDELFQGGPNWGRLVAFFVFGAALCAESVNKEMEPLVGQVQEWMVAYLETQLADWIHSSGGWAEFTALYGDGALEEARRLREGNWASVRTVLTGAVALGALVTVGAFFASK
# modifications: left off: FLAG, N-terminal, kept
# B2: Bcl-w ΔC10 (C29S, A128E), His6-tagged recombinant (domain or fragment, UniProt Q92843 1-183, looked up)
# chain: T2 sequence (Q92843 1-183 C29S/A128E limits assumed)
# B3: BimLΔC27 (recombinant BimL lacking its COOH-terminal hydrophobic 27 amino acids) (domain or fragment, mouse, UniProt O54918-2 1-113, looked up)
# chain: MAKQPSDVSSECDREGGQLQPAERPPQLRPGAPTSLQTEPQDRSPAPMSCDKSTQTPSPPCQAFNHYLSAMASIRQSQEEPEDLRPEIRIAQELRRIGDEFNETYTRRVFAND
# B4: BimLΔC27: Purified recombinant BimL lacking its COOH-terminal hydrophobic 27 amino acids (protein)
# chain: B3 chain
# modifications: left off: GST, end not stated, state not stated
# What was measured:
# [1] = test system: endogenous Bcl-w in HeLa cells; assay: Drug-induced membrane association of endogenous Bcl-w, HeLa cells; type: cell-based; conditions: 24 h, 1.0 μg/ml etoposide (VP16) or 10 nM staurosporine
# How it was run: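 HeLa cells were harvested 24 h after 50 Jm−2 UV, 1.0 μg/ml etoposide or 10 nM staurosporine. Lysis was in HMKEE buffer (Hepes pH 7.2) with 250 mM sucrose and 0.025% digitonin, 10 min on ice. Pellet (13,000 rpm, 2 min, 4°C) was solubilised in RIPA. Soluble and pellet fractions were immunoblotted for endogenous Bcl-w.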
# Bcl-w in FDC-P1 cells = assay: Damage-induced membrane association of Bcl-w, FDC-P1 cells; type: cell-based
# How it was run: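 FDC-P1 or FD/FLAG–Bcl-w cells were given 100 nM staurosporine, 10 Gy γ irradiation or IL-3 withdrawal, in some runs with 50 μM zVAD.fmk. Cells were lysed in HMKEE/250 mM sucrose/0.025% digitonin for 10 min on ice. Pellet (13,000 rpm, 2 min, 4°C) and soluble fractions were separated. Pellet was RIPA-solubilised, with or without alkali treatment, and immunoblotted for Bcl-w.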
# FDC-P1 cells = assay: Inhibition of apoptosis / cell survival; type: cell-based; conditions: zVAD.fmk with death signals
# BimEL = assay: Coimmunoprecipitation of Bcl-w constructs with BimEL; type: binding; conditions: 35S-labeled lysates, 293T cells
# [2] = target: T1, L94ABH3, 26-mer Bim BH3 peptide with …; assay: SPR
# [3] = target: B2; assay: SPR
# Bcl-w ΔC10 = target: T2, Bcl-w ΔC10; assay: Optical biosensor; type: binding
molecule,measurement,setting,value
COc1cc([C@@H]2c3cc4c(cc3[C@@H](O[C@@H]3O[C@@H]5CO[C@@H](C)O[C@H]5[C@H](O)[C@H]3O)[C@H]3COC(=O)[C@H]23)OCO4)cc(OC)c1O [etoposide],membrane association of endogenous Bcl-w,[1],Damage signals trigger membrane association of endogenous Bcl-w in HeLa cells
CN[C@@H]1C[C@H]2O[C@@](C)([C@@H]1OC)n1c3ccccc3c3c4c(c5c6ccccc6n2c5c31)C(=O)NC4 [staurosporine],"membrane association of endogenous Bcl-w, alkali-resistant","Bcl-w in FDC-P1 cells; FDC-P1 cells, 100 nM staurosporine",damage signals induce membrane association resistant to alkali treatment
same,membrane association of endogenous Bcl-w,[1],Damage signals trigger membrane association of endogenous Bcl-w in HeLa cells
zVAD.fmk,recruitment of Bcl-w to the membrane fraction with caspase inhibitor,"Bcl-w in FDC-P1 cells; 50 μM zVAD.fmk plus death signals, FD/FLAG–Bcl-w cells",Bcl-w was still recruited into the membrane fraction in response to death signals
same,delay of cell death,FDC-P1 cells,delayed cell death
B1,binding to BimEL,BimEL,interacts avidly with Bim
B2,fold reduction of binding against wtBH3,[2],> 50 fold
B3,binding result,[3],binds
B4,binding to Bcl-w,Bcl-w ΔC10,binds purified Bcl-w with high (nM) affinity
"DLRPEIRIAQELRRIGDEFNETYTRR [wtBH3, 26-mer peptide spanning the BH3 domain of Bim]",binding result,[3],binds

# — PMC2172834 (The Journal of Cell Biology, 2003)
